The source made the active and inactive calls. No cut-off for these calls is given here.
Experiments:
[1] = Stability of the compound in DMEM medium with 10% FBS incubated for 72 hrs by HPLC analysis
How it was run: (§1)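 Prodrugs were held in DMEM with 10% FBS for up to 72 h. The fraction of intact compound remaining over time was followed by HPLC.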

[2] = Stability of the compound in DMEM medium with 10% FBS assessed as compound remaining incubated for 24 hrs by HPLC analysis; how it was run: as §1
MCF7 [3] = assay: Cytotoxicity against human MCF7 cells assessed as reduction in cell viability incubated for 48 hrs by MTT assay; type: functional, cell-based; details: for IC50: MCF7, 48 h
How it was run: (§2)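 MTT assay on MCF-7 breast cancer cells and noncancerous Vero cells, with tamoxifen as positive control. One MCF-7 arm was pretreated with the NQO1 inhibitor dicoumarol. IC50 values are from three experiments. Cytotoxicity index is the IC50 of the prodrug in Vero cells relative to the parent cucurbitacin B IC50 in Vero cells.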

Vero = assay: Cytotoxicity against African green monkey Vero cells assessed as reduction in cell viability incubated for 48 hrs by MTT assay; type: cell-based; details: Chlorocebus sabaeus; how it was run: as §2
MCF7 [4] = assay: Cytotoxicity against human MCF7 cells assessed as reduction in cell viability incubated for 48 hrs in presence of NQO1 inhibitor dicoumarol by MTT assay; type: functional, cell-based; details: MCF7, 48 h; how it was run: as §2
[5] = Cytotoxicity index, ratio of compound IC50 to cucurbitacin B IC50 for cytotoxicity against African green monkey Vero cells by MTT assay; type: cell-based; details: chlorocebus sabaeus, read-out: Ratio IC50; how it was run: as §2
[6] = Drug uptake in human MCF7 cells assessed as compound remaining in culture medium at 25 uM incubated for 24 hrs by HPLC analysis; type: ADME, cell-based; details: mcf7, 24 h
How it was run: (§3)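 MCF-7 cells were exposed to 25 μM prodrug for 24 h, then lysed. Prodrug concentrations in culture medium and in cell lysate were measured by HPLC against a calibration curve.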

[7] = target: T1, NAD(P)H dehydrogenase [quinone] 1 (Homo sapiens, UniProt P15559); assay: Prodrug activation in human MCF7 cells assessed as NQO1-mediated CuB release in cell lysate at 25 uM incubated for 24 hrs by HPLC analysis; type: subcellular; details: mcf7, 24 h
T1 sequence (P15559 whole entry): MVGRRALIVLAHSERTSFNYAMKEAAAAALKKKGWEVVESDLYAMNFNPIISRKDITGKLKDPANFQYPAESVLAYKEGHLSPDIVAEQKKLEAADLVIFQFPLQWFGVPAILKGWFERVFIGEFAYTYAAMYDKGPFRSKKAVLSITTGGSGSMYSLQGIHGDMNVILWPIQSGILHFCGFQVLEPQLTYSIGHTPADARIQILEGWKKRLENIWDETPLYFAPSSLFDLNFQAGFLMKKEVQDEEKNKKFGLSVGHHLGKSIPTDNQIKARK

[8] = target: T1, NAD(P)H dehydrogenase [quinone] 1; assay: Prodrug activation in human MCF7 cells assessed as NQO1-mediated CuB release at 25 uM incubated for 24 hrs by HRMS analysis; type: cell-based; details: mcf7, 24 h
[9] = target: T1, NAD(P)H dehydrogenase [quinone] 1; assay: Prodrug activation in human MCF7 cells assessed as NQO1-mediated cucurbitacin B formation by ESI-TOFMS analysis; type: cell-based
[10] = target: T1, NAD(P)H dehydrogenase [quinone] 1; assay: Prodrug activation in human MCF7 cells assessed as appearance of extended m/z range to 1000 at 25 uM measured after 24 hrs by HRMS analysis; type: cell-based; details: mcf7, 24 h
[11] = target: T1, NAD(P)H dehydrogenase [quinone] 1; assay: Prodrug activation in human MCF7 cells assessed as NQO1-mediated 6-hydroxy-4,4,5,7,8-pentamethylchroman-2-one formation at 25 uM incubated for 24 hrs by HRMS analysis; type: cell-based; details: mcf7, 24 h
[12] = Drug uptake in human MCF7 cell lysate at 25 uM incubated for 24 hrs by HPLC analysis; type: ADME, subcellular; details: mcf7, 24 h; how it was run: as §3
[13] = Toxicity in BALB/c mouse implanted with mouse 4T1 cells assessed as death at 3 mg/kg/day, ip measured after 1 day; type: organism-based; details: in vivo, 24 h
How it was run: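 BALB/c mice carrying 4T1 breast cancer cell tumours received the test agent once a day, dosed in mg/kg/d. An untreated control group ran alongside. Tumour volume and body weight were followed over the treatment period, survival was recorded after dosing began, and tumours were excised and weighed after sacrifice.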

4T1 [14] = assay: Antitumor activity against mouse 4T1 cells implanted in BALB/c mouse assessed as tumor growth inhibition at 5 mg/kg/day, ip for 2 weeks measured daily during compound dosing by digital caliper method relative to control; type: functional; details: 4T1, ip, 336 h, read-out: TGI
[15] = Toxicity in BALB/c mouse implanted with mouse 4T1 cells assessed as body weight at 5 mg/kg/day, ip for 2 weeks measured during compound dosing (reference value: -1.48 %); type: organism-based; details: in vivo, 336 h
[16] = target: T1, NAD(P)H dehydrogenase [quinone] 1; assay: (§4) Prodrug activation in human MCF7 cells assessed as NQO1-mediated ((R)-6-((2S,8S,9R,10R,13R,14S,16R,17R)-2-(3-aminopropylcarbamoyloxy)-16-hydroxy-4,4,9,13,14-pentamethyl-3,11-dioxo-2,3,4,7,8,9,10,11,12,13,14,15,16,17-tetradecahydro-1H-cyclopenta[a]phenanthren-17-yl)-6-hydroxy-2-methyl-5-oxohept-3-en-2-yl acetate formation at 25 uM incubated for 24 hrs by HRMS analysis; type: cell-based; details: mcf7, 24 h
[17] = target: T1, NAD(P)H dehydrogenase [quinone] 1; assay: as §4, with “acetate metabolite” for “acetate”, “HPLC” for “HRMS”; type: ADME, cell-based; details: mcf7, 24 h
[18] = target: T1, NAD(P)H dehydrogenase [quinone] 1; assay: Prodrug activation in human MCF7 cell lysate assessed as NQO1-mediated tetrahydropyrimidin-2(1H)-one formation at 25 uM incubated for 24 hrs by HPLC analysis; type: subcellular; details: mcf7, 24 h
[19] = target: T1, NAD(P)H dehydrogenase [quinone] 1; assay: Prodrug activation in human MCF7 cells assessed as NQO1-mediated ((R)-6-((2S,8S,9R,10R,13R,14S,16R,17R)-2-(3-aminopropylcarbamoyloxy)-16-hydroxy-4,4,9,13,14-pentamethyl-3,11-dioxo-2,3,4,7,8,9,10,11,12,13,14,15,16,17-tetradecahydro-1H-cyclopenta[a]phenanthren-17-yl)-6-hydroxy-2-methyl-5-oxohept-3-en-2-yl acetate formation by ESI-TOFMS analysis; type: cell-based
[20] = Prodrug activation in human MCF7 cell cultured in DMEM medium with 10% FBS at 25 uM incubated for 24 hrs by HPLC analysis; type: cell-based; details: mcf7, 24 h
[21] = target: T1, NAD(P)H dehydrogenase [quinone] 1; assay: (§5) Prodrug activation in human MCF7 cells assessed as NQO1-mediated (R)-6-hydroxy-6-((2S,8S,9R,10R,13R,14S,16R,17R)-16-hydroxy-4,4,9,13,14-pentamethyl-2-(methyl(3-(methylamino)propyl)carbamoyloxy)-3,11-dioxo 2,3,4,7,8,9,10,11,12,13,14,15,16,17-tetradecahydro-1H-cyclopenta[a]phenanthren-17-yl)-2-methyl-5-oxohept-3-en-2-yl acetate metabolite formation at 25 uM incubated for 24 hrs by HPLC analysis; type: ADME, cell-based; details: mcf7, 24 h
4T1 [22] = assay: Antitumor activity against mouse 4T1 cells xenografted in BALB/c mouse assessed as tumor weight at 3 to 10 mg/kg/day, ip for 2 weeks (reference value: 500 to 700 mg); type: functional
[23] = Toxicity in BALB/c mouse implanted with mouse 4T1 cells assessed as body weight at 3 mg/kg/day, ip for 2 weeks measured daily during compound dosing (reference value: -1.48 %); type: organism-based; details: in vivo, 336 h
[24] = Toxicity in BALB/c mouse implanted with mouse 4T1 cells assessed as body weight at 10 mg/kg/day, ip for 2 weeks measured daily during compound dosing (reference value: -1.48 %); type: organism-based; details: in vivo, 336 h
[25] = target: T1, NAD(P)H dehydrogenase [quinone] 1; assay: as §5, with “acetate” for “acetate metabolite”, “HRMS” for “HPLC”; type: cell-based; details: mcf7, 24 h
4T1 [26] = assay: Antitumor activity against mouse 4T1 cells implanted in BALB/c mouse assessed as tumor growth inhibition at 3 to 10 mg/kg/day, ip for 2 weeks measured daily during compound dosing by digital caliper method; type: functional, organism-based
[27] = target: T1, NAD(P)H dehydrogenase [quinone] 1; assay: Prodrug activation in human MCF7 cell lysate assessed as NQO1-mediated 1,3-dimethyltetrahydropyrimidin-2(1H)-one formation at 25 uM incubated for 24 hrs by HPLC analysis; type: subcellular; details: mcf7, 24 h
[28] = target: T1, NAD(P)H dehydrogenase [quinone] 1; assay: Prodrug activation in human MCF7 cells assessed as NQO1-mediated (R)-6-hydroxy-6-((2S,8S,9R,10R,13R,14S,16R,17R)-16-hydroxy-4,4,9,13,14-pentamethyl-2-(methyl(3-(methylamino)propyl)carbamoyloxy)-3,11-dioxo 2,3,4,7,8,9,10,11,12,13,14,15,16,17-tetradecahydro-1H-cyclopenta[a]phenanthren-17-yl)-2-methyl-5-oxohept-3-en-2-yl acetate formation by ESI-TOFMS analysis; type: cell-based

Drug metabolism [7] | Drug metabolism [8] | Drug metabolism [9] | Drug metabolism [10] | Drug metabolism [11] | Drug uptake [12] | Compound | Stability [1] | Stability [2] [%] | IC50 (MCF7 [3]) [µM] | IC50 (Vero) [µM] | IC50 (MCF7 [4]) [µM] | selectivity ratio [5] | inhibition (MCF7 [3]) | Activity (Vero) | other results
Metabolite_Detected | Metabolite_Detected | Metabolite_Detected | Metabolite_Notdetected | Metabolite_Detected | Not Active | CC(=O)OC(C)(C)/C=C/C(=O)[C@](C)(O)[C@H]1[C@H](O)C[C@@]2(C)[C@@H]3CC=C4[C@@H](C[C@H](OC(=O)CC(C)(C)C5=C(C)C(=O)C(C)=C(C)C5=O)C(=O)C4(C)C)[C@]3(C)C(=O)C[C@]12C | Stable | > 90 | 16.6 | 0.07 | > 100 | 1.75 |  |  | Drug uptake [6]: 6.21 µM
 |  |  |  |  |  | Cc1c(C)c2c(c(C)c1O)C(C)(C)CC(=O)O2 |  |  |  |  |  |  | inactive | Non-Toxic | 
 |  |  |  |  |  | CC(=O)OC(C)(C)/C=C/C(=O)[C@](C)(O)[C@H]1[C@H](O)C[C@@]2(C)[C@@H]3CC=C4[C@@H](C[C@H](O)C(=O)C4(C)C)[C@]3(C)C(=O)C[C@]12C |  |  | 12 | 0.04 | 9.72 |  |  |  | Activity [13]: Toxic
 |  |  |  |  |  | Cc1c2ccncc2c(C)c2c1[nH]c1ccccc12 [ELLIPTECINE] |  |  |  | 4.06 |  |  |  |  | 
 |  |  |  |  |  | CC/C(=C(\c1ccccc1)c1ccc(OCCN(C)C)cc1)c1ccccc1 [TAMOXIFEN] |  |  |  |  |  |  |  |  | inhibition in vivo at 5 mg/kg/day (4T1 [14]): 55%; Activity [15]: 4.99%
 |  |  |  |  |  | CN1CCCN(C)C1=O |  |  |  |  |  |  | inactive | Non-Toxic | 
Metabolite_Detected | Metabolite_Detected | Metabolite_Detected | Metabolite_Notdetected | Metabolite_Detected | Not Active | CC(=O)OC(C)(C)/C=C/C(=O)[C@](C)(O)[C@H]1[C@H](O)C[C@@]2(C)[C@@H]3CC=C4[C@@H](C[C@H](OC(=O)NCCCNC(=O)CC(C)(C)C5=C(C)C(=O)C(C)=C(C)C5=O)C(=O)C4(C)C)[C@]3(C)C(=O)C[C@]12C | Stable | > 90 | 15.4 | 1.87 | > 100 | 46.8 |  |  | Drug metabolism [16]: Metabolite_Detected; Drug metabolism [17]: Metabolite_Detected; Drug metabolism [18]: Metabolite_Notdetected; Drug metabolism [19]: Metabolite_Detected; Drug metabolism [20]: Metabolite_Detected
Metabolite_Detected | Metabolite_Detected | Metabolite_Detected | Metabolite_Notdetected | Metabolite_Detected | Not Active | CC(=O)OC(C)(C)/C=C/C(=O)[C@](C)(O)[C@H]1[C@H](O)C[C@@]2(C)[C@@H]3CC=C4[C@@H](C[C@H](OC(=O)N(C)CCCN(C)C(=O)CC(C)(C)C5=C(C)C(=O)C(C)=C(C)C5=O)C(=O)C4(C)C)[C@]3(C)C(=O)C[C@]12C | Stable | > 90 | 18.1 | 12.4 | > 100 | 310 |  |  | Drug uptake [6]: 8.39 µM; Drug metabolism [21]: Metabolite_Detected; inhibition in vivo at 5 mg/kg/day (4T1 [14]): 53.8%; Activity (4T1 [22]): <400 mg; Activity [23]: 6.46%; Activity [15]: 5.27%; Activity [24]: -2.49%; Drug metabolism [25]: Metabolite_Detected; TGI (4T1 [26]): Active; Drug metabolism [27]: Metabolite_Notdetected; Drug metabolism [28]: Metabolite_Detected
 |  |  |  |  |  | O=C1NCCCN1 |  |  |  |  |  |  | inactive | Non-Toxic | 
